Assay outcomes: PubChem BioAssay, several laboratories
MIN6 prolif – inducers of beta-cell replication in MIN6 cells; MIN6 cells proliferation, ATPlite luminescence, 48 h; cells starved in 0.2% serum; 100% = growth in 10% serum; proliferation, % at 10 µM; 330,000 tested, 0.29% active;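 active = compounds whose signal lies at least 3.5 SD above the mean of all wells on their plate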;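 note: 0% = DMSO-treated cells in low-serum medium and 100% = 10% serum control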
HTR2A ag – agonists of mouse serotonin 5-HT2A receptor (HTR2A) | P35363 | AID 624169 | CHO-K1 mHTR2A beta-arrestin complementation, luminescence; percent of 30 µM serotonin response | activation, % at 7.6 µM | 360,000 tested, 0.66% active;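 active = activation above a run cutoff, the mean activation of all tested compounds plus 3 SD, cut at about 14% in these data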;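 note: 0% = plate median of compound wells and 100% = 30 µM serotonin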
Target sequence (P35363 whole entry, looked up): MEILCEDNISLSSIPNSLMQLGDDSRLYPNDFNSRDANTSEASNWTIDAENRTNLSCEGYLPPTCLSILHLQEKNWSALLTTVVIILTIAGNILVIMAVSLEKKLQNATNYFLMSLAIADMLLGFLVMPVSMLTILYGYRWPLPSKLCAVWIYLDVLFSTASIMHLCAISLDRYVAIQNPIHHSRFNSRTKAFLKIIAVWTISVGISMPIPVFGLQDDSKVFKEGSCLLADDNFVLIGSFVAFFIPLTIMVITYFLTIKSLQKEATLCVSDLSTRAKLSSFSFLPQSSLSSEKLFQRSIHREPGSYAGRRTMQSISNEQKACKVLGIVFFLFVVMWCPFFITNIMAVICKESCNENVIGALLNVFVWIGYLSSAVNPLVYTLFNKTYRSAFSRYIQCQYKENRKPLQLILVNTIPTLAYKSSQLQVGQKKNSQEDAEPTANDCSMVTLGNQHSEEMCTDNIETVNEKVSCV
MC4R antagonist – human MC4R antagonism in cAMP assay; P32245; MC4R-expressing cells, MTII-stimulated cAMP, LANCE TR-FRET; inhibition, % at 6.5 µM; 360,000 tested, 0.48% active; AID 540295;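 active = inhibition above its plate's cutoff, the mean of tested wells on that plate plus 3 SD, cut at about 29% in these data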;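 note: 0% = Melanotan II alone and 100% = Melanotan II plus saturating MCL0020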
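Assay system: human MC4R-expressing U2OS cells; reagent: Melanotan II stimulation of cells; dosing: 6.5 µM single dose; timing: compound 30 min, challenge 1 h, detection 1 h; signal: TR-FRET cAMP assay; replicates: one well per compound, no replicates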
ANO1 activ – activates or potentiates the mouse TMEM16A chloride channel | Q8BHY3 | HEK293 TMEM16A/YFP-H148Q/I152L, iodide quench fluorescence; active compounds read low | B-score at 10 µM | 340,000 tested, 0.3% active;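 active = fluorescence-ratio B-score plate-corrected deviation score at least 3 library SD below zero, with starting fluorescence score within 5 deviations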;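 note: channel opened by trigger with iodide after compound preincubation; score built on the fluorescence ratio of max minus min over baseline; more negative score means more quench and so TMEM16A activation or potentiation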
TMEM16A inh – inhibitors of mouse TMEM16A calcium-activated chloride channel; AID 588511; Q8BHY3; normalized B-score (activity score, 25-100; higher = stronger inhibition) at 10 µM; HEK293 TMEM16A/YFP iodide influx fluorescence, ionomycin; 310,000 tested, 1.2% active;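 active = ratio plate-corrected score three or more library SD toward inhibition, starting fluorescence score within five deviations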;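 note: score derived from kinetic fluorescence span divided by baseline fluorescence per well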
MC4R barr agon – activates human MC4R beta-arrestin recruitment; P32245; U2OS MC4R beta-arrestin complementation, luminescence; percent of melanotan II response, DMSO zero; activation, % at 8.9 µM; 360,000 tested, 0.98% active; AID 540308;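 active = activation above a per-plate cutoff, the mean activation of sample wells on that plate plus 3 SD, cut at about 8% in these data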
TMEM16A reconf – reconfirmed blocker of mouse TMEM16A calcium-activated chloride channel | shares compounds with TMEM16A inh | HEK293 TMEM16A/YFP-H148Q, iodide quench fluorescence; ionomycin added to raise cell calcium | inhibition, % at 10 µM | 2,300 tested, 39% active;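 active = mean duplicate percent inhibition, scaled so buffer wells are 0 and the reference blocker 100, over three buffer SD above buffer mean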
TMEM16A Ca cntr – counter-screen for TMEM16A inhibitors: effect on calcium mobilization | shares compounds with TMEM16A inh | TMEM16A/YFP HEK293, Fluo4 calcium mobilization | calcium response (% of ionomycin), % at 10 µM | 2,300 tested, 2% active;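 active = duplicate-averaged calcium signal over 20% of the ionomycin maximum, relative to buffer baseline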;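 note: each well's signal is peak minus trough fluorescence divided by its pre-addition baseline; 0% = buffer wells and 100% = ionomycin wells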
YFP-HEK293 quench – acts in parental YFP-HEK293 cells lacking TMEM16A, counter-screen; YFP ratio F(max-min)/F0 at 10 µM; shares compounds with TMEM16A inh; iodide YFP quench, ionomycin; 2,300 tested, under 10 active; AID 652233;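 active = yellow fluorescent protein signal ratio exceeding the buffer control mean by over 5 SD of those controls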;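 note: ratio is mean of duplicate wells from kinetic YFP trace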
ClC-1 inh – selectivity of TMEM16A inhibitors: inhibition of rat ClC-1 chloride channel; shares compounds with TMEM16A inh; CHO ClC-1-YFP, iodide influx fluorescence quench; iodide control reads 0, buffer control 100; ratio percent, % at 10 µM; 2,300 tested, under 10 active; AID 652236;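 active = duplicate-mean ratio percent above the mean of iodide-only control wells, which defines zero, plus 5 of their SD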;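 note: higher percent means stronger block of ClC-1 iodide influx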
MOR ag counter – OPRM1 agonism in mouse HTR2A counterscreen; U2OS OPRM1 beta-arrestin PathHunter, luminescence; DMSO 0%, DAMGO 9.3 µM 100%; shares compounds with HTR2A ag; 2,300 tested, 5.3% active; AID 624380; activation, % at 9.3 µM;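 active = mean activation above the mean of DMSO-only wells plus 3 SD, cut at about 0.5% in these data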
m5-HT2A ag conf – confirmation of mouse HTR2A serotonin receptor agonists | CHO-K1 PathHunter beta-arrestin recruitment, luminescence; DMSO 0%, 30 µM serotonin 100% | shares compounds with HTR2A ag | 2,300 tested, 19% active | activation, % at 7.6 µM | AID 624381;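 active = mean activation across triplicates above the hit threshold derived in the original primary screen, cut at about 15% in these data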
Starred values were filed as active, the others as inactive; i = inactive; / = not tested or not shown. Hits are enriched below; roughly 3.4% of the tested compounds scored in any of these assays.

SMILES	MIN6 prolif	HTR2A ag	MC4R antagonist	ANO1 activ	TMEM16A inh	MC4R barr agon	MOR ag counter	m5-HT2A ag conf	others
COc1ccc(CN2CCN(C(=O)c3ccco3)CC2)c(OC)c1OC	-2	29*	0	i	i	1	-1	78*
O=C(C1CCN(c2ncnc3c2nc2n3CCCCC2)CC1)N1CCN(c2cccc(Cl)c2)CC1	-7	18*	5	i	i	1	-1	-1
COc1ccc(N(Cc2ccccc2)S(=O)(=O)c2cccc(C(=O)NCC3CCCO3)c2)cc1 (centres undefined)	-2	4	-3	i	/	3	/	/
CC1=C(C(=O)N2CCOCC2)CC(CC(=O)NC2CCCCC2)C(=O)N1Cc1ccc(F)cc1 (centres undefined)	/	0	8	/	/	-1	/	/
Cc1c(Cc2ccc3c(c2)OCO3)sc(NC(=O)c2ccccc2)c1C(N)=O	-2	15*	-1	i	i	2	0	2	TMEM16A reconf=i;TMEM16A Ca cntr=i;YFP-HEK293 quench=-1.1;ClC-1 inh=0
CCN(CC)C(=O)c1sc2nc(-c3cccs3)cc(-c3cccs3)c2c1N	-7	-2	5	i	i	-2	/	/	TMEM16A reconf=i;TMEM16A Ca cntr=i;YFP-HEK293 quench=-0.6;ClC-1 inh=24
Cc1cccc2sc(NNC(=O)c3ccc(S(=O)(=O)N4CC(C)CC(C)C4)cc3)nc12 (centres undefined)	-7	15*	25	i	25*	2	0	3	TMEM16A reconf=26%*;TMEM16A Ca cntr=i;YFP-HEK293 quench=-0.97;ClC-1 inh=-9
CCCCC(c1nnnn1CC1CCCO1)N1CCN(c2nc3ccccc3s2)CC1 (centres undefined)	/	16*	9	/	/	-2	-1	9
CCOc1ccc(Cl)cc1-c1cc(C(=O)NCc2ccccc2OC)[nH]n1	/	-6	3	/	/	1	/	/
CCC1(c2ccc(F)cc2)NC(=O)N(CC(=O)Nc2ccccc2C)C1=O (centres undefined)	-1	14*	17	i	i	-1	-1	-4
Cc1ccc(-c2cn(S(=O)(=O)c3cccc4nsnc34)nc2N)cc1	1	-7	2	i	i	-1	/	/
Cc1cc(C)c(SSc2nnnn2-c2ccccc2)c(C)c1	/	10	-9	/	/	-1	/	/
C=CCN(CC(=O)Nc1cccnc1)S(=O)(=O)c1ccc(Cl)cc1	-4	9	4	i	/	-1	/	/
Cc1cc(C(=O)CSc2ccc(F)cc2)cc(C)c1OC(=S)N(C)C	-3	-2	-4	i	100*	1	/	/	TMEM16A reconf=i;TMEM16A Ca cntr=i;YFP-HEK293 quench=-1.4;ClC-1 inh=-8
O=C(NC(=S)Nc1ccccn1)c1ccc(-c2ccccc2)cc1	-5	2	7	i	i	1	/	/
CCCC(c1nnnn1CC1CCCO1)N1CCN(c2nc3ccccc3s2)CC1 (centres undefined)	2	2	1	i	i	-3	/	/
Cc1nn(-c2ccccc2)c(C)c1NC(=O)COc1ccc([N+](=O)[O-])cc1	-3	12	-1	i	i	-2	/	/
C[C@@H]1CN([C@@H](C)CO)S(=O)(=O)c2ccc(Br)cc2O[C@@H]1CN(C)S(=O)(=O)c1cn(C)cn1	/	17*	1	/	/	0	0	-1
CCc1c(C)nn(C(=O)/C(C#N)=C\N(C)C)c1C	4	42*	-1	i	i	-2	0	2
O=C(O)Cn1cc(C(=S)N2CCOCC2)c2ccccc21	2	-1	-2	i	25*	2	/	/	TMEM16A reconf=i;TMEM16A Ca cntr=i;YFP-HEK293 quench=-1.4;ClC-1 inh=-5
CN1OC[C@@H]2CN(C(=S)NCCc3ccccc3)[C@H](c3ccc(N4CCCCC4)cc3)C[C@@H]21	/	-3	/	/	/	/	/	/
Cc1cc(C(=O)Nn2c(C3CCCCC3)nc3ccccc3c2=O)ccc1[N+](=O)[O-]	-3	-4	13	i	i	4	/	/
Cc1[nH]c(=O)nc(SCc2ccc(Cl)c(Cl)c2)c1C#N	-2	15*	5	i	i	1	0.8*	2
CC(C)c1ccc(/C=C/C(=O)Nc2ccc(CN3CCOCC3)cc2)cc1	-1	0	22	i	100*	2	/	/	TMEM16A reconf=26%*;TMEM16A Ca cntr=i;YFP-HEK293 quench=-1.1;ClC-1 inh=6
Cc1cc(C(=O)CSc2nc3ccccc3[nH]2)c(C)n1CC1CCCO1 (centres undefined)	-5	25*	19	i	25*	7	0	10	TMEM16A reconf=i;TMEM16A Ca cntr=i;YFP-HEK293 quench=-1.2;ClC-1 inh=-30
SMILES	MIN6 prolif	HTR2A ag	MC4R antagonist	ANO1 activ	TMEM16A inh	MC4R barr agon	MOR ag counter	m5-HT2A ag conf	others
COc1cc(OC)c(NC(=S)Nc2cccc(C(C)=O)c2)cc1Cl	-1	-6	2	i	i	1	/	/
C[C@@H]1CN([C@@H](C)CO)S(=O)(=O)c2ccc(-c3ccccc3)cc2O[C@@H]1CN(C)Cc1ccccc1C(=O)O	/	19*	3	/	/	-3	-1	-1
Cc1ccc(-c2cc(C(=O)N/N=C/c3ccoc3)c3ccccc3n2)cc1	1	-18	13	i	i	2	/	/
COc1ccccc1CN1CCN(C(=O)c2ccco2)CC1	-2	30*	-1	i	i	-1	-1	92*
Cc1cc(Cl)c(OCCCNCc2ccccc2)c(Br)c1	-6	20*	-9	i	i	2	0	10
COc1ccc(CCn2nnnc2CN2CCN(C(=O)c3ccco3)CC2)cc1OC	1	-2	1	i	i	-2	/	/
CCc1nnc(NC(=O)CCC(=O)N2CCN(Cc3ccccc3)CC2)s1	-1	16*	2	i	i	-1	-1	-4
